Source: PubChem (several laboratories)
CRFR2-BP antag – blocks CRF-induced signaling of the CRF-BP/CRF-R2 complex. HEK293 CRF-R2/CRF-BP, CRF-induced calcium fluorescence. inhibition, % at 11.8 µM. 0.59% of 350,000 active. AID 588475;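 active means inhibition of the ligand-induced calcium signal above about 50% at the single tested concentration, limit read from the data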
PKA-R2B activ – activators of human PKA-R2B complex; AID 504700; PKA-R2B holoenzyme dissociation, Cy5-IP20 fluorescence polarization; R2B truncated from residue 108, S112A mutant; 0% DMSO only, 100% 113 µM cGMP; activation, % at 11.4 µM; 0.079% of 340,000 active;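 active means activation above a cutoff set at the mean over all compounds plus 3 SD, cut at about 18% in these data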;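 further: higher means more holoenzyme dissociation and a rise in polarization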
Target sequence (P31323 whole entry, looked up, other chains not shown, the tested form may be a part): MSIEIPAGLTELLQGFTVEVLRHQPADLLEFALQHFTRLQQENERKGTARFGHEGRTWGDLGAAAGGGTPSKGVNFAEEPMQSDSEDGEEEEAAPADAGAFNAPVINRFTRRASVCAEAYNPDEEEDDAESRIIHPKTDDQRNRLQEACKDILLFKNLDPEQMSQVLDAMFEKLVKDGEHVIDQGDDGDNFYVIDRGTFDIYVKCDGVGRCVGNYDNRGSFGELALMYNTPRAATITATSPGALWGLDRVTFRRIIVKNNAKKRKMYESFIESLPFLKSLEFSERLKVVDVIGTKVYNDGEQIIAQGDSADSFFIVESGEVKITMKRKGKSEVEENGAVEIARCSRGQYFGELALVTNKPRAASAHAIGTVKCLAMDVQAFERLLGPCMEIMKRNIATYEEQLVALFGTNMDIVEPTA
S100A4 inh HTS – S100A4-myosin IIA interaction inhibition; S100A4/TAMRA-MyoIIA peptide fluorescence polarization; inhibition, % at 10.7 µM; P26447; 0.14% of 360,000 active;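 active means mean inhibition of at least 70% across replicates, with every replicate also reaching that level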
Target sequence (P26447 whole entry, looked up): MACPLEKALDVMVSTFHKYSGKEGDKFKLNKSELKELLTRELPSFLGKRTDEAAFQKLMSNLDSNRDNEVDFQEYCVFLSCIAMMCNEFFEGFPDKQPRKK
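Compound dosing: one dose per compound; test system: human S100A4 monomer with TAMRA-labelled myosin IIA peptide; probe or stimulus: TAMRA-labelled myosin IIA heavy-chain peptide probe, 5 nM; medium: HEPES buffer with Ca2+, pH 7.2; schedule: 5 min incubation before reading; benchmarks: neutral control DMSO, positive control TFP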
SIRT5 block – inhibitors of human sirtuin-5 desuccinylase. 1.1% of 330,000 active. Purified SirT5, succinyl-peptide AMC, trypsin-coupled fluorescence. inhibition, % at 15 µM; in the data active means inhibition above about 15%
PKA-R1A act – PKA-R1A complex activation; PKA-R1A dissociation, Cy5-IP20 fluorescence polarization; scaled: DMSO 0%, 113 µM cGMP 100%; activation, % at 11.4 µM; 0.083% of 340,000 active; AID 504707;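 active means percent activation above the mean of all tested compounds plus 3 SD, cut at about 19% in these data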;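 further: higher means more PKAc released from R1A so a rise in polarization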
An asterisk follows results filed as active; · = no result given. Sampled rows, rich in hits. Any-hit rate of the full collection: about 1.5%.

SMILES	CRFR2-BP antag	PKA-R2B activ	S100A4 inh HTS	SIRT5 block	PKA-R1A act
O=C(CSc1ncnc2c1nnn2Cc1ccc(F)cc1)NCC1CCCO1 (stereo not drawn)	4	8	74*	-4	-3
CCOc1cccc(C(=O)NC2CCCCC2)c1	1	-2	0	22*	-1
O=C1CNC[C@H]2[C@@H](c3ccc(C4=CCCC4)cc3)[C@H](CO)N12	·	·	-3	21*	·
O=[N+]([O-])c1cc([N+](=O)[O-])c(Oc2ccc(F)cc2F)cc1NN1CCCCC1	5	-4	2	17*	11
CO[C@H]1CN(C)C(=O)c2cc(NC(=O)NC(C)C)ccc2OC[C@@H](C)N(C(=O)CC2CC2)C[C@@H]1C	·	·	-2	20*	·
C[C@H](CO)N1C[C@H](C)[C@H](CN(C)Cc2ccc(C(F)(F)F)cc2)OCCCC[C@H](C)Oc2ccc(NS(=O)(=O)c3cccs3)cc2C1=O	·	·	4	13	·
Cc1ccc(S(=O)(=O)N(C)C[C@@H]2OCCCC[C@H](C)Oc3ccc(NS(=O)(=O)c4ccccc4)cc3C(=O)N([C@@H](C)CO)C[C@@H]2C)cc1	·	·	59	1	·
COc1ccc(-c2cccc(C3CC=CC4C3C(=O)N(Cc3ccccc3)C4c3ccc(C(F)(F)F)cc3)c2)cc1 (stereo not drawn)	-1	-5	1	19*	3
C[C@H]1CN([C@@H](C)CO)C(=O)c2cc(NC(=O)C3CCCCC3)ccc2O[C@@H]1CN(C)CC1CC1	·	·	19	22*	·
CN(Cc1ccccc1)C(=O)COc1ccc(N(C)S(=O)(=O)c2ccc(F)cc2)cc1	7	5	1	18*	-2
CN1C(=O)c2cc(NC(=O)c3ccccc3)ccc2OC[C@@H]2O[C@@H](CC(=O)O)CC[C@H]21	·	·	4	6	·
C[C@H](CO)N1C[C@H](C)[C@H](CN(C)C)Oc2ccc(NC(=O)C3CCCCC3)cc2CC1=O	·	·	6	2	·
Cc1ccc(S(=O)(=O)Nc2cccc3c2O[C@H](CN(C)Cc2ccc(C(=O)O)cc2)[C@@H](C)CN([C@@H](C)CO)C3=O)cc1	·	·	-5	-4	·
C=CCc1cc(Cl)ccc1OCCN1CC(C)OC(C)C1 (stereo not drawn)	-11	7	-5	1	-10
CCCCc1ccc(NC(=S)Nc2cccnc2)cc1	53*	-8	-5	4	-4
COC(=O)C1(C)NC(=O)c2ccccc2N1 (stereo not drawn)	-12	11	3	·	13
O=C(Nc1ccc(Cl)c(Cl)c1)N[C@@H]1CC[C@H](CCn2cc(C3CC3)nn2)O[C@H]1CO	·	·	51	27*	·
Cc1sc(NC(=O)c2ccco2)c(C(=O)c2ccc(Cl)cc2)c1C	-53	12	-8	16*	-8
CO[C@@H]1CN(C)C(=O)c2ccc(NC(=O)C3CCC3)cc2OC[C@@H](C)N(S(=O)(=O)c2ccc(Cl)cc2)C[C@H]1C	·	·	-11	5	·
COc1ccc(CN(C)C[C@@H]2Oc3ccc(NS(=O)(=O)c4c(C)noc4C)cc3CC(=O)N([C@@H](C)CO)C[C@@H]2C)cc1	·	·	2	24*	·
CCOC(=O)C1=C(c2ccccc2)N=c2s/c(=C\c3ccc(O)cc3)c(=O)n2C1c1cccs1 (stereo not drawn)	-34	-1	-1	0	8
C[C@@H]1CN([C@@H](C)CO)C(=O)Cc2cc(NS(=O)(=O)c3ccccc3)ccc2O[C@@H]1CN(C)Cc1ccc(Cl)c(Cl)c1	·	·	-6	-6	·
O=C(CCN1C(=O)/C(=C/c2ccco2)SC1=S)Nc1ccc(C(=O)O)c(O)c1	-6	-8	-49	50*	0
Cc1noc(C)c1NC(=O)Nc1ccc2c(c1)C(=O)N([C@H](C)CO)C[C@H](C)[C@@H](CN(C)S(=O)(=O)c1ccc(Cl)cc1)OCCCC[C@H](C)O2	·	·	-1	7	·
Cc1noc(C)c1C(=O)N(C)C[C@@H]1OCc2ccccc2-c2c(n(C)c3ccccc23)C(=O)N([C@@H](C)CO)C[C@@H]1C	·	·	7	-9	·
SMILES	CRFR2-BP antag	PKA-R2B activ	S100A4 inh HTS	SIRT5 block	PKA-R1A act
O=C(O)C1CSC(c2ccncc2)N1 (stereo not drawn)	6	18	·	·	14
COc1ccc(S(=O)(=O)N(C)C[C@@H]2OCCCC[C@@H](C)Oc3ccc(NC(=O)Nc4ccc(C(F)(F)F)cc4)cc3C(=O)N([C@H](C)CO)C[C@@H]2C)cc1	·	·	99*	7	·
COc1ccc(-c2nnc(SCCC(=O)O)n2-c2ccccc2)cc1OC	-1	-10	-10	15*	-3
CN(C)CCCCCCNC(=O)[C@@H]1C[C@@H]2C(=O)NCC(=O)N2[C@@H]1c1cccc(OCCO)c1	·	·	-5	18*	·
C[C@H](CO)N1C[C@H](C)[C@H](CN(C)C(=O)Nc2ccc3c(c2)OCO3)Oc2ccc(NC(=O)Nc3ccc(C(F)(F)F)cc3)cc2C1=O	·	·	-5	15*	·
C=CCC[C@@H](CCCCC)OC(=O)/C=C/[C@H](O)[C@@H](O)C[C@H](O)CC=C	·	·	2	16*	·
O=C(NC1CCC1)[C@@H]1[C@@H](CO)[C@@H]2Cn3c(ccc(-c4ccncc4)c3=O)[C@H]1N2Cc1cocn1	·	·	0	-7	·
COc1cccc(N2CC(C(=O)Nc3nnc(SCC(=O)N4CCCC4)s3)CC2=O)c1 (stereo not drawn)	16	3	3	17*	-1
C[C@@H]1CN([C@H](C)CO)C(=O)c2cc(NC(=O)CCC(F)(F)F)ccc2O[C@@H](C)CCCCO[C@H]1CN(C)Cc1ccncc1	·	·	3	-1	·
C[C@@H]1CN([C@H](C)CO)C(=O)c2cccc(NC(=O)C3CCOCC3)c2O[C@@H]1CN(C)Cc1ccc(C(=O)Nc2ccccc2N)cc1	·	·	-29	16*	·
O=C(C[C@H]1C=C[C@H](NC(=O)Nc2ccc(F)cc2)[C@H](CO)O1)NCc1cccc(F)c1	·	·	12	4	·
Cc1ccc2nc(N3C(=O)C(O)=C(C(=O)c4ccco4)C3c3cccs3)sc2c1 (stereo not drawn)	9	-16	·	·	-7
COc1ccc(C(=O)C2CCN(C(=S)Nc3ccc(F)cc3)CC2)cc1	-23	-8	-2	-2	-7
Cc1ccc(S(=O)(=O)N(C)C[C@H]2OCCCC[C@H](C)Oc3ccc(NC(=O)NC4CCCCC4)cc3C(=O)N([C@H](C)CO)C[C@@H]2C)cc1	·	·	2	3	·
Cc1ccc(C(=O)/C=C/c2cc(C#N)n(C)c2C)cc1	6	-3	6	22*	7
CCOC(=O)c1nnn(-c2nonc2N)c1CN(CC)CC	-20	-10	·	·	-4
CC(C)CC#Cc1ccc([C@@H]2[C@H]3CN(C(=O)Nc4ccccc4)CCCCN3[C@H]2CO)cc1	·	·	-3	16*	·
CNc1nc2cc([N+](=O)[O-])c([N+](=O)[O-])cc2nc1NC	66*	-4	7	1	-4
C[C@H](CO)N1C[C@H](C)[C@@H](CN(C)Cc2ccc(Cl)c(Cl)c2)OCCCC[C@H](C)Oc2ccc(NS(=O)(=O)c3cccs3)cc2C1=O	·	·	8	19*	·
C[C@@H]1CN([C@H](C)CO)C(=O)Cc2cc(NC(=O)Nc3ccc(C(F)(F)F)cc3)ccc2O[C@@H]1CN(C)S(=O)(=O)c1cn(C)cn1	·	·	-39	-3	·
